From ChEMBL document CHEMBL3526018, “Metabolites of PPI-2458, a selective, irreversible inhibitor of methionine aminopeptidase-2: structure determination and in vivo activity” (Drug Metab Dispos, 2013)
Activity calls are given as the source filed them. No cut-off for these calls is given here.

Legend:
[1] = biological target: Cytochrome P450 3A4 (Homo sapiens, UniProt P08684); experiment: Inhibition of CYP3A4 activity in human liver microsomes using testosterone as a substrate by LC/MS analysis; assay type: ADME
[2] = Tmax in non-Hodgkin lymphoma patient at 15 mg, po alternate days for 21 days; assay type: ADME, organism-based; settings: human, in vivo
In short: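 Non-Hodgkin lymphoma patients given oral capsules every other day for 21 days. Plasma sampled predose and at 15, 30 min and 1, 2, 3, 4, 6, 8, 24, 48 h after the first dose. Protein precipitated, extract reconstituted, parent and metabolites quantified by validated LC-MS/MS. CL/F and Vss/F derived from the administered dose.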

[3] = Cmax in non-Hodgkin lymphoma patient at 15 mg, po alternate days for 21 days; assay type: ADME, organism-based; design: dose 15 mg, route oral; settings: human, in vivo
In short: (§1)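 Oral PPI-2458 given every other day to lymphoma patients. Plasma sampled pre-dose and at 15 min, 30 min, 1, 2, 3, 4, 6, 8, 24 and 48 h after the first dose. Parent and metabolites were measured by LC-MS/MS after protein precipitation, evaporation and reconstitution. CL/F was computed only for parent and summed analytes. For metabolites, t1/2 is an apparent first-phase value.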

[4] = AUC (0 to infinity) in non-Hodgkin lymphoma patient at 15 mg, po alternate days for 21 days; assay type: ADME, organism-based; design: dose 15 mg, route oral, time infinity; settings: human, in vivo; in short: as §1
[5] = system: Rattus norvegicus; experiment: Inhibition of MetAP2 level in Sprague-Dawley rat thymus assessed as free enzyme level at 0.3 mg/kg, iv by ELISA; assay type: functional, organism-based; design: dose 0.3 mg/kg
In short: (§2)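 Male Sprague-Dawley rats (200-225 g, n=3 per group) were dosed once IV at 0.3 mg/kg or PO at 0.3 or 3.0 mg/kg, in 11% HPCD in water. Blood, liver, lung, thymus and pooled non-mesenteric lymph nodes were taken at ~24 h and lysed or homogenized with NP-40. Free MetAP2 was measured by ELISA and expressed as % of vehicle.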

[6] = system: Liver microsome; experiment: Metabolic stability in human liver microsomes assessed as retention time of ((3R,4S,5S,6R)-4-((2R,3R)-3-(((R)-3,3-dimethyloxiran-2-yl)methyl)-2-methyloxiran-2-yl)-5-methoxy-1-oxaspiro[2.5]octan-6-yl ((R)-1-amino-3-methyl-1-oxobutan-2-yl)carbamate) at 5 mM by LC/MS analysis; assay type: ADME; settings: 5000 µM
[7] = system: Liver microsome; experiment: Metabolic stability in human liver microsomes assessed as retention time of ((3R,4S,5S,6R)-4-((2R,3R)-3-((E)-4-hydroxy-3-methylbut-2-en-1-yl)-2-methyloxiran-2-yl)-5-methoxy-1-oxaspiro[2.5]octan-6-yl((R)-1-amino-3-methyl-1-oxobutan-2-yl)carbamate) at 5 mM by LC/MS analysis; assay type: ADME; settings: 5000 µM
In short: (§3)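 Liver microsomes (pooled male/female) in 100 mM KPO4 pH 7.4 with PPI-2458 (5 mM stock), pre-incubated 5 min at 37°C, then 10 mM NADPH added; 20 min at 37°C with shaking. Time-zero and no-NADPH controls. Quenched with CH3CN; supernatant dried and redissolved in water. Analysed by LC-MS, ESI+ full scan 300–800 amu, C18 column, 10→50% B gradient.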

[8] = Metabolic stability in monkey liver microsomes assessed as retention time of ((3R,4S,5S,6R)-4-((2R,3R)-3-(((R)-3,3-dimethyloxiran-2-yl)methyl)-2-methyloxiran-2-yl)-5-methoxy-1-oxaspiro[2.5]octan-6-yl ((R)-1-amino-3-methyl-1-oxobutan-2-yl)carbamate) at 5 mM by LC/MS analysis; assay type: ADME, Macaca mulatta; settings: rhesus monkey, 5000 µM; in short: as §3
[9] = Metabolic stability in monkey liver microsomes assessed as retention time of ((3R,4S,5S,6R)-4-((2R,3R)-3-(((S)-3,3-dimethyloxiran-2-yl)methyl)-2-methyloxiran-2-yl)-5-methoxy-1-oxaspiro[2.5]octan-6-yl ((R)-1-amino-3-methyl-1-oxobutan-2-yl)carbamate) at 5 mM by LC/MS analysis; assay type: ADME, Macaca mulatta; settings: rhesus monkey, 5000 µM; in short: as §3
[10] = system: Rattus norvegicus; experiment: Inhibition of MetAP2 level in Sprague-Dawley rat liver assessed as free enzyme level at 0.3 mg/kg, po by ELISA; assay type: functional, organism-based; design: dose 0.3 mg/kg; in short: as §2
[11] = system: Rattus norvegicus; experiment: Inhibition of MetAP2 level in Sprague-Dawley rat thymus assessed as free enzyme level at 0.3 mg/kg, po by ELISA; assay type: functional, organism-based; design: dose 0.3 mg/kg; in short: as §2
[12] = system: Rattus norvegicus; experiment: Inhibition of MetAP2 level in Sprague-Dawley rat whole blood assessed as free enzyme level at 0.3 mg/kg, po by ELISA; assay type: functional, organism-based; design: dose 0.3 mg/kg; in short: as §2
[13] = system: Liver; experiment: Metabolic stability in mouse liver microsomes assessed as retention time of ((3R,4S,5S,6R)-4-((2R,3R)-3-(((R)-3,3-dimethyloxiran-2-yl)methyl)-2-methyloxiran-2-yl)-5-methoxy-1-oxaspiro[2.5]octan-6-yl ((R)-1-amino-3-methyl-1-oxobutan-2-yl)carbamate) at 5 mM by LC/MS analysis; assay type: ADME; settings: 5000 µM; in short: as §3
[14] = system: Liver; experiment: Metabolic stability in mouse liver microsomes assessed as retention time of ((3R,4S,5S,6R)-4-((2R,3R)-3-((E)-4-hydroxy-3-methylbut-2-en-1-yl)-2-methyloxiran-2-yl)-5-methoxy-1-oxaspiro[2.5]octan-6-yl((R)-1-amino-3-methyl-1-oxobutan-2-yl)carbamate) at 5 mM by LC/MS analysis; assay type: ADME; settings: 5000 µM; in short: as §3
[15] = system: Liver microsome; experiment: Metabolic stability in rat liver microsomes assessed as retention time of ((3R,4S,5S,6R)-4-((2R,3R)-3-((E)-4-hydroxy-3-methylbut-2-en-1-yl)-2-methyloxiran-2-yl)-5-methoxy-1-oxaspiro[2.5]octan-6-yl((R)-1-amino-3-methyl-1-oxobutan-2-yl)carbamate) at 5 mM by LC/MS analysis; assay type: ADME; settings: 5000 µM; in short: as §3
[16] = system: CYP3A5 (Homo sapiens); experiment: Activity of human recombinant CYP3A5 assessed as ((3R,4S,5S,6R)-5-methoxy-4-((2R,3R)-2-methyl-3-(3-methylbut-2-en-1-yl)oxiran-2-yl)-1-oxaspiro[2.5]octan-6-yl ((R)-1-amino-3-hydroxy-3-methyl-1-oxobutan-2-yl)carbamate) formation; settings: recombinant enzyme
[17] = system: CYP3A5 (Homo sapiens); experiment: Ratio of Vmax to Km for human recombinant CYP3A5 assessed as ((3R,4S,5S,6R)-5-methoxy-4-((2R,3R)-2-methyl-3-(3-methylbut-2-en-1-yl)oxiran-2-yl)-1-oxaspiro[2.5]octan-6-yl ((R)-1-amino-3-hydroxy-3-methyl-1-oxobutan-2-yl)carbamate) formation; settings: recombinant enzyme
[18] = system: CYP3A4 (Homo sapiens); experiment: Activity of human recombinant CYP3A4 assessed as ((3R,4S,5S,6R)-4-((2R,3R)-3-((E)-4-hydroxy-3-methylbut-2-en-1-yl)-2-methyloxiran-2-yl)-5-methoxy-1-oxaspiro[2.5]octan-6-yl((R)-1-amino-3-methyl-1-oxobutan-2-yl)carbamate) formation per pmol of enzyme
[19] = system: CYP3A5 (Homo sapiens); experiment: Activity of human recombinant CYP3A5 assessed as ((3R,4S,5S,6R)-4-((2R,3R)-3-(((S)-3,3-dimethyloxiran-2-yl)methyl)-2-methyloxiran-2-yl)-5-methoxy-1-oxaspiro[2.5]octan-6-yl ((R)-1-amino-3-methyl-1-oxobutan-2-yl)carbamate) formation per pmol of enzyme

Chain of Cytochrome P450 3A4 (P08684 whole entry): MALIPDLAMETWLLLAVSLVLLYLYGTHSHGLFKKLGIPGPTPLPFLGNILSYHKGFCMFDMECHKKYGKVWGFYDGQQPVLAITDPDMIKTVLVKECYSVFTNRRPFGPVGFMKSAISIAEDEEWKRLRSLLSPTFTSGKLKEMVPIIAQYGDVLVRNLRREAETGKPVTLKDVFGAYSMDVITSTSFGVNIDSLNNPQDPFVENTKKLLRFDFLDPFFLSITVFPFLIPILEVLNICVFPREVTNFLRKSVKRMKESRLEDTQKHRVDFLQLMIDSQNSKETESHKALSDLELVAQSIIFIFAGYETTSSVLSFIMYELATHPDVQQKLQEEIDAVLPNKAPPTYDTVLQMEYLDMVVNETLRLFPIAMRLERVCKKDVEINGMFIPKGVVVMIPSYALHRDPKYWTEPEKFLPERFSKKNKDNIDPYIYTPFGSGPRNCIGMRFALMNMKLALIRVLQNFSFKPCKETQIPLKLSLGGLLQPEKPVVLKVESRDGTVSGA

Work on `CO[C@@H]1[C@H](OC(=O)N[C@@H](C(N)=O)C(C)C)CC[C@]2(CO2)[C@H]1[C@@]1(C)O[C@@H]1CC=C(C)C` [PPI-2458] yielded a Ki [1] of 287 µM, a Tmax [2] of 36 min and a Cmax [3] of 0.055 µg/mL. For the same molecule, the AUC(0-inf) [4] was 0.0441 µg·h/mL, the inhibition [5] was “Active” and the Drug metabolism [6] was “metabolite_detected”. The Drug metabolism [7] was “metabolite_detected”, the Drug metabolism [8] was “metabolite_detected” and the Drug metabolism [9] was “metabolite_detected”. The inhibition [10] was “Active”, the inhibition [11] was “Active” and the inhibition [12] was “Active”. For the same molecule, the Drug metabolism [13] was “metabolite_detected”, the Drug metabolism [14] was “metabolite_detected” and the Drug metabolism [15] was “metabolite_detected”. It also gave a Km [16] of 17 µM, a Vmax/Km [17] of 0.09 µL/min and a Vmax [18] of 1.41 pmol/min. For the same molecule, the Vmax [19] was 1.42 pmol/min.
